From ChEMBL document CHEMBL4368937, “Design, synthesis and biological evaluation of low molecular weight CXCR4 ligands” (Bioorg Med Chem, 2019)
pEC50: −log10 of the molar value.

Key:
[1] = tested on: Human immunodeficiency virus 1; experiment: Antiviral activity against R5 tropic HIV-1 NL(AD8) infected in human MT4 cells assessed as protection against virus-induced cytopathic effect at 10 uM in absence of ZnCl2 after 5 days by MTT assay; type: functional; settings: Human immunodeficiency virus 1, NL(AD8), MT4, 120 h
[2] = target: T1, C-X-C chemokine receptor type 4 (Homo sapiens, UniProt P61073); experiment: Competitive inhibition of TAMRAAc-TZ14011 binding to CXCR4 (unknown origin) expressed in CHO cells at 1 uM in absence of ZnCl2 by NanoBRET assay relative to control; type: cell-based
T1 sequence (P61073 whole entry): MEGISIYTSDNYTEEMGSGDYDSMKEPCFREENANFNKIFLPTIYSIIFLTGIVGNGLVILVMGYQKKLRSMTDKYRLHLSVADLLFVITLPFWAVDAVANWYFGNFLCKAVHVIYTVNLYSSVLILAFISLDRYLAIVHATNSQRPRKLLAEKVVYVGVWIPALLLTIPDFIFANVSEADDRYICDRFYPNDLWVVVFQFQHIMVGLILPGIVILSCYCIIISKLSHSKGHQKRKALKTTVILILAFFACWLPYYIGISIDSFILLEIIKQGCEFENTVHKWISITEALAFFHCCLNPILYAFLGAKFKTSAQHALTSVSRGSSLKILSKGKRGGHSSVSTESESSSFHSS
Method in brief: (§1)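 Single-point competition in CHO cells stably expressing N-terminally Nluc-tagged CXCR4 (5 x 10^4 cells, seeded 24 h earlier at 37 °C, 5% CO2, medium then replaced with OptiMEM). Cells were incubated with 10 nM TAMRA-Ac-TZ14011 plus 1 µM compound, without or with 10 µM ZnCl2 (10 eq), for 1 h at 25 °C. Furimazine was added and BRET read as acceptor (>610 nm) over donor (460 nm). Inhibition is relative to no compound and to excess Ac-TZ14011; mean ± SEM, n = 3.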

[3] = target: T1, C-X-C chemokine receptor type 4; experiment: Competitive inhibition of [125I]-CXCL12 binding to CXCR4 in human Jurkat cells at 1 uM in absence of ZnCl2 after 2 hrs by gamma counting analysis relative to control; type: cell-based
[4] = Cytotoxicity against human MT4 cells in absence of ZnCl2; type: cell-based
[5] = target: T1, C-X-C chemokine receptor type 4; experiment: Competitive inhibition of TAMRAAc-TZ14011 binding to CXCR4 (unknown origin) expressed in CHO cells at 1 uM in presence of ZnCl2 by NanoBRET assay relative to control; type: cell-based; method in brief: as §1
[6] = tested on: Human immunodeficiency virus 1; experiment: Antiviral activity against R5 tropic HIV-1 NL(AD8) infected in human MT4 cells assessed as protection against virus-induced cytopathic effect at 10 uM in presence of ZnCl2 after 5 days by MTT assay; type: functional; settings: Human immunodeficiency virus 1, NL(AD8), MT4, 120 h
[7] = tested on: Human immunodeficiency virus 1; experiment: Antiviral activity against X4 tropic HIV-1 NL4-3 infected in human MT4 cells assessed as protection against virus-induced cytopathic effect in absence of ZnCl2 after 5 days by MTT assay; type: functional, organism-based; settings: Human immunodeficiency virus 1, NL4-3, MT4, 120 h
Method in brief: (§2)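 Protection of MT-4 cells from X4 HIV-1 NL4-3 cytopathicity. Infected cells (MOI 0.001, 2.0 × 10^4 cells/well) received graded compound concentrations, without or with ZnCl2 (10 eq), for 5 days at 37 °C. Viable cells were counted by MTT. EC50 is the concentration giving 50% protection; mean of at least three independent experiments.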

[8] = tested on: Human immunodeficiency virus 1; experiment: Antiviral activity against X4 tropic HIV-1 NL4-3 infected in human MT4 cells assessed as protection against virus-induced cytopathic effect in presence of ZnCl2 after 5 days by MTT assay; type: functional, organism-based; settings: Human immunodeficiency virus 1, NL4-3, MT4, 120 h; method in brief: as §2
[9] = target: T1, C-X-C chemokine receptor type 4; experiment: Competitive inhibition of [125I]-CXCL12 binding to CXCR4 in human Jurkat cells at 1 uM in presence of ZnCl2 after 2 hrs by gamma counting analysis relative to control; type: cell-based

| Structure (SMILES) | inhibition at 10 µM [1] | inhibition [2] | inhibition [3] | CC50 [4] | inhibition [5] | inhibition at 10 µM [6] | pEC50 [7] | pEC50 [8] | inhibition [9] |
| --- | --- | --- | --- | --- | --- | --- | --- | --- | --- |
| c1ccc(CN(Cc2ccnc(-c3ccc(CN4CCCNCCNCCCNCC4)cc3)c2)Cc2ccccn2)nc1 | < 30% | 79.7% | 39.2% | > 10000 nM | 92.6% | < 30% | 6.85 | 7.35 | 89.7% |
| c1ccc(CN(Cc2ccc(-c3ccc(CN4CCCNCCNCCCNCC4)cc3)cc2)Cc2ccccn2)nc1 | < 30% | 51.1% | 33.9% | 4800 nM | 87.9% | < 30% | 6.11 | 6.00 | 85.5% |
| c1ccc(CN(Cc2cccc(-c3cccc(CN4CCCNCCNCCCNCC4)c3)c2)Cc2ccccn2)nc1 | < 30% | 40.4% | 46.6% | > 10000 nM | 88.4% | < 30% | 6.12 | 6.01 | 105% |
| c1ccc(CN(Cc2ccc3c(c2)-c2cc(CN4CCCNCCNCCCNCC4)ccc2OCCCO3)Cc2ccccn2)nc1 | < 30% | 50.4% | 32.5% | > 10000 nM | 81.8% | < 30% | 6.24 | 6.52 | 97.1% |
| c1ccc(CN(Cc2ccnc(-c3cc(CN4CCCNCCNCCCNCC4)ccn3)c2)Cc2ccccn2)nc1 | < 30% | 88.5% | 100% | > 10000 nM | 92.2% | < 30% | 6.04 | 6.70 | 99.2% |
| c1ccc(CN(Cc2ccccn2)Cc2ccccc2-c2ccccc2CN2CCCNCCNCCCNCC2)nc1 | < 30% | 79.8% | 90.4% | > 10000 nM | 99% | < 30% | 6.00 | 5.24 | 74.1% |
| c1ccc(CN(Cc2ccc3c(c2)-c2cc(CN4CCCNCCNCCCNCC4)ccc2OCO3)Cc2ccccn2)nc1 | < 30% | 43.5% | 54.4% | > 10000 nM | 88.5% | < 30% | 6.10 | 6.06 | 95.6% |
| c1ccc(CN(Cc2ccc3c(c2)-c2cc(CN4CCCNCCNCCCNCC4)ccc2OCCO3)Cc2ccccn2)nc1 | < 30% | 47.8% | 48.7% | > 10000 nM | 89% | < 30% | 5.72 | 6.01 | 119% |
| c1ccc(CN(Cc2ccc(-c3ccc(CN4CCCNCCNCCCNCC4)cc3)nc2)Cc2ccccn2)nc1 | < 30% | 89.1% | 27% | > 10000 nM | 102% | < 30% | 6.23 | 6.89 | 105% |
| c1ccc(CN(Cc2ccccn2)Cc2ccccc2-c2ccc(CN3CCCNCCNCCCNCC3)cc2)nc1 | < 30% | 64.6% | 79.9% | > 10000 nM | 87.5% | < 30% | 5.59 | 6.05 | 84.1% |
| c1ccc(CN(Cc2cccc(-c3ccc(CN4CCCNCCNCCCNCC4)cc3)c2)Cc2ccccn2)nc1 | < 30% | 35.6% | 38.3% | > 10000 nM | 105% | < 30% | 5.51 | 6.00 | 119% |
| c1ccc(CN(Cc2ccc3nc(CN4CCCNCCNCCCNCC4)ccc3c2)Cc2ccccn2)nc1 | – | 81.1% | 81% | > 10000 nM | 101% | – | < 6.01 | 5.26 | 110% |
